Results from ChEMBL document CHEMBL4689842, “EUbOPEN Chemogenomics Library wave 1” (2021).

System: U2OS
Assay: Multiplex assay against U2OS
Format: toxicity, cell-based
Conditions: human
How it was run: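 Live cells carried four stains from seeding: Hoechst33342, BioTracker Green Microtubule Cytoskeleton Dye, MitoTracker Red and Annexin V Alexa Fluor 680. They were imaged on a CQ1 microscope at 37°C and 5% CO2 after compound addition. Using CellPathfinder machine-learning gating, cells were split into Hoechst high-intensity objects or normal cells, normal cells into healthy, pyknosed or fragmented nuclei, and pyknosed cells into mitotic or apoptotic; tubulin, mitochondrial-mass and membrane-permeability phenotypes are per cents of healthy-nucleus cells.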

[1] = 12 h, 1 µM, compound concentration 1 uM, replicate 1
[2] = 12 h, 1 µM, compound concentration 1 uM, replicate 2
[3] = 12 h, 10 µM, compound concentration 10 uM, replicate 1
[4] = 12 h, 10 µM, compound concentration 10 uM, replicate 2
[5] = 24 h, 1 µM, compound concentration 1 uM, replicate 1
[6] = 24 h, 1 µM, compound concentration 1 uM, replicate 2
[7] = 24 h, 10 µM, compound concentration 10 uM, replicate 1
[8] = 24 h, 10 µM, compound concentration 10 uM, replicate 2
[9] = 48 h, 1 µM, compound concentration 1 uM, replicate 1
[10] = 48 h, 1 µM, compound concentration 1 uM, replicate 2
[11] = 48 h, 10 µM, compound concentration 10 uM, replicate 1
[12] = 48 h, 10 µM, compound concentration 10 uM, replicate 2

With `Cc1cc(C)c(S(=O)(=O)N(Cc2ccc(-c3cccc(S(C)(=O)=O)c3)cc2)Cc2ccc(C(F)(F)F)o2)c(C)c1` the “Population Apoptotic (%)” value [1] was 50%, the “Population Fragmented Nuclei (%)” value [1] was 9% and the “Population Healthy Nuclei (%)” value [1] was 84%. For the same compound, the “Population Hoechst High Intensity Objects (%)” value [1] was 7%, the “Population Membrane Permeable-Phenotype (%)” value [1] was 4% and the “Population Mitochondria Different-Phenotype (%)” value [1] was 18%. For the same compound, the “Population Mitotic Cells (%)” value [1] was 50%, the “Population Normal (%)” value [1] was 92% and the “Population Pyknosed Nuclei (%)” value [1] was 6%. For the same compound, the “Population Tubulin-Different-Phenotype (%)” value [1] was 12%, the “Total Cell Count” value [1] was 77 and the “Population Apoptotic (%)” value [2] was 66%. For the same compound, the “Population Fragmented Nuclei (%)” value [2] was 15%, the “Population Healthy Nuclei (%)” value [2] was 80% and the “Population Hoechst High Intensity Objects (%)” value [2] was 6%. The “Population Membrane Permeable-Phenotype (%)” value [2] was 3%, the “Population Mitochondria Different-Phenotype (%)” value [2] was 21% and the “Population Mitotic Cells (%)” value [2] was 33%. For the same compound, the “Population Normal (%)” value [2] was 93%, the “Population Pyknosed Nuclei (%)” value [2] was 3% and the “Population Tubulin-Different-Phenotype (%)” value [2] was 27%. The “Total Cell Count” value [2] was 72, the “Population Apoptotic (%)” value [3] was 31% and the “Population Fragmented Nuclei (%)” value [3] was 8%. The “Population Healthy Nuclei (%)” value [3] was 81%, the “Population Hoechst High Intensity Objects (%)” value [3] was 5% and the “Population Membrane Permeable-Phenotype (%)” value [3] was 58%. The “Population Mitochondria Different-Phenotype (%)” value [3] was 27%, the “Population Mitotic Cells (%)” value [3] was 68% and the “Population Normal (%)” value [3] was 94%. The “Population Pyknosed Nuclei (%)” value [3] was 10%, the “Population Tubulin-Different-Phenotype (%)” value [3] was 85% and the “Total Cell Count” value [3] was 104. For the same compound, the “Population Apoptotic (%)” value [4] was 0%, the “Population Fragmented Nuclei (%)” value [4] was 14% and the “Population Healthy Nuclei (%)” value [4] was 77%. The “Population Hoechst High Intensity Objects (%)” value [4] was 22%, the “Population Membrane Permeable-Phenotype (%)” value [4] was 3% and the “Population Mitochondria Different-Phenotype (%)” value [4] was 3%. The “Population Mitotic Cells (%)” value [4] was 100%, the “Population Normal (%)” value [4] was 77% and the “Population Pyknosed Nuclei (%)” value [4] was 8%. For the same compound, the “Population Tubulin-Different-Phenotype (%)” value [4] was 11%, the “Total Cell Count” value [4] was 81 and the “Population Apoptotic (%)” value [5] was 40%. For the same compound, the “Population Fragmented Nuclei (%)” value [5] was 10%, the “Population Healthy Nuclei (%)” value [5] was 82% and the “Population Hoechst High Intensity Objects (%)” value [5] was 3%. For the same compound, the “Population Membrane Permeable-Phenotype (%)” value [5] was 3%, the “Population Mitochondria Different-Phenotype (%)” value [5] was 13% and the “Population Mitotic Cells (%)” value [5] was 60%. The “Population Normal (%)” value [5] was 96%, the “Population Pyknosed Nuclei (%)” value [5] was 7% and the “Population Tubulin-Different-Phenotype (%)” value [5] was 9%. For the same compound, the “Total Cell Count” value [5] was 89, the “Population Apoptotic (%)” value [6] was 0% and the “Population Fragmented Nuclei (%)” value [6] was 14%. The “Population Healthy Nuclei (%)” value [6] was 80%, the “Population Hoechst High Intensity Objects (%)” value [6] was 1% and the “Population Membrane Permeable-Phenotype (%)” value [6] was 5%. The “Population Mitochondria Different-Phenotype (%)” value [6] was 18%, the “Population Mitotic Cells (%)” value [6] was 100% and the “Population Normal (%)” value [6] was 98%. For the same compound, the “Population Pyknosed Nuclei (%)” value [6] was 5%, the “Population Tubulin-Different-Phenotype (%)” value [6] was 32% and the “Total Cell Count” value [6] was 86. For the same compound, the “Population Apoptotic (%)” value [7] was 41%, the “Population Fragmented Nuclei (%)” value [7] was 11% and the “Population Healthy Nuclei (%)” value [7] was 71%. The “Population Hoechst High Intensity Objects (%)” value [7] was 6%, the “Population Membrane Permeable-Phenotype (%)” value [7] was 47% and the “Population Mitochondria Different-Phenotype (%)” value [7] was 32%. For the same compound, the “Population Mitotic Cells (%)” value [7] was 58%, the “Population Normal (%)” value [7] was 93% and the “Population Pyknosed Nuclei (%)” value [7] was 17%. For the same compound, the “Population Tubulin-Different-Phenotype (%)” value [7] was 87%, the “Total Cell Count” value [7] was 133 and the “Population Apoptotic (%)” value [8] was 14%. For the same compound, the “Population Fragmented Nuclei (%)” value [8] was 15%, the “Population Hoechst High Intensity Objects (%)” value [8] was 10% and the “Population Membrane Permeable-Phenotype (%)” value [8] was 5%. The “Population Mitochondria Different-Phenotype (%)” value [8] was 10%, the “Population Mitotic Cells (%)” value [8] was 85% and the “Population Normal (%)” value [8] was 89%. For the same compound, the “Population Pyknosed Nuclei (%)” value [8] was 13%, the “Population Tubulin-Different-Phenotype (%)” value [8] was 15% and the “Total Cell Count” value [8] was 109. The “Population Apoptotic (%)” value [9] was 64%, the “Population Fragmented Nuclei (%)” value [9] was 6% and the “Population Healthy Nuclei (%)” value [9] was 83%. For the same compound, the “Population Hoechst High Intensity Objects (%)” value [9] was 3%, the “Population Membrane Permeable-Phenotype (%)” value [9] was 1% and the “Population Mitochondria Different-Phenotype (%)” value [9] was 7%. The “Population Mitotic Cells (%)” value [9] was 35%, the “Population Normal (%)” value [9] was 96% and the “Population Pyknosed Nuclei (%)” value [9] was 9%. For the same compound, the “Population Tubulin-Different-Phenotype (%)” value [9] was 4%, the “Total Cell Count” value [9] was 116 and the “Population Apoptotic (%)” value [10] was 50%. For the same compound, the “Population Fragmented Nuclei (%)” value [10] was 9%, the “Population Healthy Nuclei (%)” value [10] was 84% and the “Population Hoechst High Intensity Objects (%)” value [10] was 2%. For the same compound, the “Population Membrane Permeable-Phenotype (%)” value [10] was 6%, the “Population Mitochondria Different-Phenotype (%)” value [10] was 25% and the “Population Mitotic Cells (%)” value [10] was 50%. The “Population Normal (%)” value [10] was 97%, the “Population Pyknosed Nuclei (%)” value [10] was 5% and the “Population Tubulin-Different-Phenotype (%)” value [10] was 34%. The “Total Cell Count” value [10] was 123, the “Population Apoptotic (%)” value [11] was 55% and the “Population Fragmented Nuclei (%)” value [11] was 9%. For the same compound, the “Population Healthy Nuclei (%)” value [11] was 72%, the “Population Hoechst High Intensity Objects (%)” value [11] was 3% and the “Population Membrane Permeable-Phenotype (%)” value [11] was 24%. The “Population Mitochondria Different-Phenotype (%)” value [11] was 24%, the “Population Mitotic Cells (%)” value [11] was 45% and the “Population Normal (%)” value [11] was 96%. For the same compound, the “Population Pyknosed Nuclei (%)” value [11] was 18%, the “Population Tubulin-Different-Phenotype (%)” value [11] was 55% and the “Total Cell Count” value [11] was 181. For the same compound, the “Population Apoptotic (%)” value [12] was 25%, the “Population Fragmented Nuclei (%)” value [12] was 7% and the “Population Healthy Nuclei (%)” value [12] was 82%. The “Population Membrane Permeable-Phenotype (%)” value [12] was 6%, the “Population Mitochondria Different-Phenotype (%)” value [12] was 10% and the “Population Mitotic Cells (%)” value [12] was 75%. The “Population Pyknosed Nuclei (%)” value [12] was 10%, the “Population Tubulin-Different-Phenotype (%)” value [12] was 13% and the “Total Cell Count” value [12] was 148.
